Screening results deposited in PubChem BioAssay by several laboratories.
Hits are enriched below; roughly 3.4% of the tested compounds scored in any of these assays.
MC4R antag cAMP: MC4R antagonists of cAMP signaling, primary screen, cell-based, TR-FRET, antagonist arm of biased-ligand search. Melanocortin receptor 4 (Homo sapiens), P32245. MC4R-expressing cells, MTII-stimulated cAMP, LANCE TR-FRET. inhibition, % at 6.5 µM. actives 0.48% (n = 360,000);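 active = inhibition above its plate's cutoff, the mean of tested wells on that plate plus 3 SD, cut at about 29% in these data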
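Test system: U2OS cells stably expressing human melanocortin 4 receptor (MC4R); also added: Melanotan II challenge; compound: 6.5 µM single dose; timing: 30-min compound preincubation, 1-h Melanotan II challenge, 1-h detection, room temperature; signal: Eu-cAMP/anti-cAMP TR-FRET, emission 671 nm; repeats: one well per compound, no replicates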
m5-HT2A agonist: mouse Htr2a agonists via beta-arrestin recruitment, primary screen, cell-based, luminescence. activation, % at 7.6 µM. actives 0.66% (n = 360,000). 5-hydroxytryptamine receptor 2A (Mus musculus), P35363. CHO-K1 mHTR2A beta-arrestin complementation; percent of 30 µM serotonin response;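 active = activation above a run cutoff, the mean activation of all tested compounds plus 3 SD, cut at about 14% in these data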
Target sequence (P35363 whole entry, looked up): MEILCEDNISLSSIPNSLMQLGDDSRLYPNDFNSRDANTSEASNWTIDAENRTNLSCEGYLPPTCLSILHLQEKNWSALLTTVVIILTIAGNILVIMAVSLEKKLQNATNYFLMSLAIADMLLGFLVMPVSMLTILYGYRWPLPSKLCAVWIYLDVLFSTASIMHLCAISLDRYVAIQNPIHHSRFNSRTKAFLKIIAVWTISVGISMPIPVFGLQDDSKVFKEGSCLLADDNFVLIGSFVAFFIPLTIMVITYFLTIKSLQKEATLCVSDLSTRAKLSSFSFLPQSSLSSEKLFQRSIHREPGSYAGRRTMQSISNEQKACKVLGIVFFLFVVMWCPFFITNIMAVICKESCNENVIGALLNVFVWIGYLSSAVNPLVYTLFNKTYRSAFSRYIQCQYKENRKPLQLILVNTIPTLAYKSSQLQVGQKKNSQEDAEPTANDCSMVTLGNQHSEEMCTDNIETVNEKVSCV
TMEM16A inh: TMEM16A chloride channel inhibitors, primary screen, cell-based, HTS. actives 1.2% (n = 310,000). HEK293 TMEM16A/YFP iodide influx fluorescence, ionomycin. normalized B-score (activity score, 25-100; higher = stronger inhibition) at 10 µM;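 active = ratio plate-corrected score three or more library SD toward inhibition, starting fluorescence score within five deviations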;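 also: score derived from kinetic fluorescence span divided by baseline fluorescence per well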
beta cell repl: inducers of MIN6 beta-cell proliferation, primary screen, ATP luminescence, uHTS; proliferation, % at 10 µM; actives 0.29% (n = 330,000); MIN6 cells proliferation, ATPlite luminescence, 48 h; cells starved in 0.2% serum; 100% = growth in 10% serum; AID 2380, 2010;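 active = compounds whose signal lies at least 3.5 SD above the mean of all wells on their plate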
MC4R ag barr: MC4R agonists recruiting beta-arrestin, primary screen, cell-based, luminescence, agonist arm of biased-ligand search | Melanocortin receptor 4 (Homo sapiens), P32245 | U2OS MC4R beta-arrestin complementation; percent of melanotan II response, DMSO zero | activation, % at 8.9 µM | actives 0.98% (n = 360,000);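 active = activation above a per-plate cutoff, the mean activation of sample wells on that plate plus 3 SD, cut at about 8% in these data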
TMEM16A act: TMEM16A chloride channel activators or potentiators, primary screen, cell-based, HTS. HEK293 TMEM16A/YFP-H148Q/I152L, iodide quench fluorescence; stronger effect = lower value. Anoctamin-1 (Mus musculus), Q8BHY3. B-score at 10 µM. actives 0.3% (n = 340,000);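 active = fluorescence-ratio B-score plate-corrected deviation score at least 3 library SD below zero, with starting fluorescence score within 5 deviations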;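 also: channel opened by trigger with iodide after compound preincubation; score built on the fluorescence ratio of max minus min over baseline; more negative score means more quench and so TMEM16A activation or potentiation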
TMEM16A reconf: TMEM16A chloride channel inhibitors, confirmation, cell-based, re-confirmation; shares compounds with TMEM16A inh; HEK293 TMEM16A/YFP-H148Q, iodide quench fluorescence; ionomycin added to raise cell calcium; inhibition, % at 10 µM; actives 39% (n = 2,300);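 active = mean duplicate percent inhibition, scaled so buffer wells are 0 and the reference blocker 100, over three buffer SD above buffer mean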
TMEM16A Ca cntr: calcium mobilization in TMEM16A/YFP HEK293 cells, confirmation, counter-screen for TMEM16A inhibitor project | shares compounds with TMEM16A inh | Fluo4 calcium mobilization | calcium response (% of ionomycin), % at 10 µM | actives 2% (n = 2,300) | AID 652231, 2013;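 active = duplicate-averaged calcium signal over 20% of the ionomycin maximum, relative to buffer baseline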;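 also: each well's signal is peak minus trough fluorescence divided by its pre-addition baseline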
YFP-HEK293 quench: iodide YFP quench changes in parental YFP-HEK293, counter-screen for TMEM16A inhibitor project, cell-based; shares compounds with TMEM16A inh; ionomycin; YFP ratio F(max-min)/F0 at 10 µM; 2,300 tested, under 10 active; AID 652233, 2013;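 active = yellow fluorescent protein signal ratio exceeding the buffer control mean by over 5 SD of those controls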;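 also: ratio is mean of duplicate wells from kinetic YFP trace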
ClC-1 inh: ClC-1 chloride channel inhibition, selectivity assay for TMEM16A inhibitor project, cell-based, voltage-dependent ClC-1 | AID 652236, 2013 | CHO ClC-1-YFP, iodide influx fluorescence quench; iodide control reads 0, buffer control 100 | 2,300 tested, under 10 active | ratio percent, % at 10 µM | shares compounds with TMEM16A inh;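 active = duplicate-mean ratio percent above the mean of iodide-only control wells, which defines zero, plus 5 of their SD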;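 also: higher percent means stronger block of ClC-1 iodide influx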
A number is an active result.

Results for CCCNC(=O)C1(C)CCCN(C(=O)COCc2ccccc2)C1 (centres undefined) ?
MC4R antag cAMP: inactive; m5-HT2A agonist: inactive; MC4R ag barr: inactive

Results for O=C(NCc1cccs1)c1csc([C@@H]2C[C@H](O)[C@@H](CO)O2)n1 ?
MC4R antag cAMP: inactive; m5-HT2A agonist: inactive; MC4R ag barr: inactive

How did O=C(Nc1cc(C(F)(F)F)ccc1Cl)C(Sc1ccccn1)c1ccccc1 (centres undefined) do in these assays?
MC4R antag cAMP: inactive; m5-HT2A agonist: inactive; TMEM16A inh: 25; beta cell repl: inactive; MC4R ag barr: inactive; TMEM16A act: inactive; TMEM16A reconf: inactive; TMEM16A Ca cntr: inactive; YFP-HEK293 quench: inactive; ClC-1 inh: inactive

Results for Cc1ccc(C)c(OCCC(=O)OCC(=O)Nc2ccc(C)c(S(=O)(=O)N3CCCCC3)c2)c1 ?
MC4R antag cAMP: inactive; m5-HT2A agonist: inactive; TMEM16A inh: 25; beta cell repl: inactive; MC4R ag barr: inactive; TMEM16A act: inactive; TMEM16A reconf: inactive; TMEM16A Ca cntr: inactive; YFP-HEK293 quench: inactive; ClC-1 inh: inactive

What do the screens show for `O=C(NC1(C(F)(F)F)Oc2ccccc2O1)N1CCCC1`?
MC4R antag cAMP: inactive; m5-HT2A agonist: inactive; TMEM16A inh: 100; beta cell repl: inactive; MC4R ag barr: inactive; TMEM16A act: inactive; TMEM16A reconf: inactive; TMEM16A Ca cntr: inactive; YFP-HEK293 quench: inactive; ClC-1 inh: inactive

Results for C=CCNc1ncnc2c1[nH]c1ccc(Cl)cc12 ?
MC4R antag cAMP: inactive; m5-HT2A agonist: inactive; TMEM16A inh: 100; beta cell repl: inactive; MC4R ag barr: inactive; TMEM16A act: inactive; TMEM16A reconf: 58%; TMEM16A Ca cntr: inactive; YFP-HEK293 quench: inactive; ClC-1 inh: inactive

How did COc1ccc(NC(=O)COc2cc(C)cc(C)c2)cc1S(=O)(=O)N1CCCCC1 do in these assays?
MC4R antag cAMP: inactive; m5-HT2A agonist: inactive; TMEM16A inh: 25; beta cell repl: inactive; MC4R ag barr: inactive; TMEM16A act: inactive; TMEM16A reconf: inactive; TMEM16A Ca cntr: inactive; YFP-HEK293 quench: inactive; ClC-1 inh: inactive

What do the screens show for `O=C(N/N=C/c1c[nH]c2ccccc12)C1CC1c1ccccc1` (centres undefined)?
MC4R antag cAMP: inactive; m5-HT2A agonist: inactive; TMEM16A inh: 25; beta cell repl: inactive; MC4R ag barr: inactive; TMEM16A act: inactive; TMEM16A reconf: 46.5%; TMEM16A Ca cntr: inactive; YFP-HEK293 quench: inactive; ClC-1 inh: inactive

Results for CCOC(=O)c1ccc(NC(=S)NCCc2ccccc2F)cc1 ?
MC4R antag cAMP: inactive; m5-HT2A agonist: inactive; TMEM16A inh: 100; beta cell repl: inactive; MC4R ag barr: inactive; TMEM16A act: inactive; TMEM16A reconf: 20%; TMEM16A Ca cntr: inactive; YFP-HEK293 quench: inactive; ClC-1 inh: inactive

Results for COc1ccccc1CC(=O)Nc1ccc(Cl)cc1C(=O)O ?
MC4R antag cAMP: inactive; m5-HT2A agonist: inactive; TMEM16A inh: inactive; beta cell repl: inactive; MC4R ag barr: inactive; TMEM16A act: inactive

What do the screens show for `CCOC(=O)c1c(C)[nH]c(C(=O)CSc2nc(C)cc(C)n2)c1C`?
MC4R antag cAMP: inactive; m5-HT2A agonist: inactive; TMEM16A inh: inactive; beta cell repl: inactive; MC4R ag barr: inactive; TMEM16A act: inactive

How did COc1cccc(CN2C(=O)C(C)N(C(=O)c3ccccc3)c3ccccc32)c1 (centres undefined) do in these assays?
MC4R antag cAMP: inactive; m5-HT2A agonist: inactive; TMEM16A inh: 25; beta cell repl: inactive; MC4R ag barr: inactive; TMEM16A act: inactive; TMEM16A reconf: 17%; TMEM16A Ca cntr: inactive; YFP-HEK293 quench: inactive; ClC-1 inh: inactive

What do the screens show for `OCCCn1c(-c2ccccc2)csc1=Nc1ccccc1`?
MC4R antag cAMP: inactive; m5-HT2A agonist: inactive; TMEM16A inh: 100; beta cell repl: inactive; MC4R ag barr: inactive; TMEM16A act: inactive; TMEM16A reconf: 28%; TMEM16A Ca cntr: inactive; YFP-HEK293 quench: inactive; ClC-1 inh: inactive

What do the screens show for `Clc1ccc(Cn2cnc3ccccc32)cc1`?
MC4R antag cAMP: inactive; m5-HT2A agonist: inactive; TMEM16A inh: 100; beta cell repl: inactive; MC4R ag barr: inactive; TMEM16A act: inactive; TMEM16A reconf: 23.0%; TMEM16A Ca cntr: inactive; YFP-HEK293 quench: inactive; ClC-1 inh: inactive

How did Cc1cccc(C)c1NC(=O)Cn1c(=O)c(N2CCCCC2)c(N)n(C)c1=O do in these assays?
MC4R antag cAMP: inactive; m5-HT2A agonist: inactive; beta cell repl: inactive; MC4R ag barr: inactive; TMEM16A act: inactive

What do the screens show for `Cc1ccc(S(=O)(=O)Cc2ccc(C(=O)OCc3ccccc3)cc2)cc1`?
MC4R antag cAMP: inactive; m5-HT2A agonist: inactive; TMEM16A inh: 25; beta cell repl: inactive; MC4R ag barr: inactive; TMEM16A act: inactive; TMEM16A reconf: 44%; TMEM16A Ca cntr: inactive; YFP-HEK293 quench: inactive; ClC-1 inh: inactive

How did CCn1ccnc1CNC(=O)C1CCC(=O)N(Cc2cccc(C(F)(F)F)c2)C1 (centres undefined) do in these assays?
MC4R antag cAMP: inactive; m5-HT2A agonist: inactive; TMEM16A inh: inactive; beta cell repl: inactive; MC4R ag barr: inactive; TMEM16A act: inactive

What do the screens show for `N#C/C(=C\c1ccc[nH]1)C(=O)Nc1ccccc1F`?
MC4R antag cAMP: inactive; m5-HT2A agonist: inactive; TMEM16A inh: inactive; beta cell repl: inactive; MC4R ag barr: inactive; TMEM16A act: inactive
